Broadly, the GI50 is the concentration at which growth is held to half of that of the control. High values mean less potent growth inhibition, low ones more potent growth inhibition.

The structures appear in SMILES notation.

System in one series: not listed separately
The series can be described thus: Cytotoxicity against HEK293T cells after 48 hrs by MTT assay. Type of series: cell-based, HEK-293T. The following applies: human. The method, boiled down:
(§1)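 Cells (HEK 293T, MCF-7, MDA-MB-231 from ATCC) seeded the day before in medium with serum, penicillin G, streptomycin and 2 mM L-glutamine. Compounds in DMSO, serially diluted in medium, final DMSO ≤0.5% (v/v), same in controls. 48 h at 37 °C, 5% CO2. MTT 3 h, formazan dissolved in DMSO, A570. Triplicates, ≥3 experiments. GI50 from % viable cells.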
`O=C1Nc2cc(Cl)ccc2[C@]12[C@@H](c1ccccc1)C(c1ccccc1)=NN2c1ccccc1` showed a GI50 at 48 h above 50 µM.
Take `O=C1Nc2ccc(Br)cc2[C@]12[C@@H](c1ccccc1)C(c1ccccc1)=NN2c1ccccc1`: the GI50 at 48 h is above 100 µM.
Molecule `O=C1Nc2cc(Br)ccc2[C@]12[C@@H](c1ccccc1)C(c1ccccc1)=NN2c1ccccc1` had a GI50 at 48 h of 28.9 µM. In other words, the double-digit micromolar range.
`COc1ccc(C2=NN(c3ccccc3)[C@]3(C(=O)Nc4c(Cl)cccc43)[C@H]2c2ccccc2)cc1` yielded a 50% growth inhibitory concentration (GI50) at 48 h above 100 µM.
Molecule `COc1ccc(C2=NN(c3ccccc3)[C@]3(C(=O)Nc4cc(Br)ccc43)[C@H]2c2ccccc2)cc1` registered a GI50 at 48 h above 100 µM.
For the molecule `CC(C)(C)C1=NN(c2ccccc2)[C@]2(C(=O)Nc3cc(Cl)ccc32)[C@H]1c1ccccc1`, the GI50 at 48 h was above 50 µM.
`CC(C)(C)C1=NN(c2ccccc2)[C@]2(C(=O)Nc3c(Cl)cccc32)[C@H]1c1ccccc1` showed a GI50 at 48 h of 17.8 µM.
Turning to `CC(C)(C)C1=NN(c2ccccc2)[C@]2(C(=O)Nc3cc(Br)ccc32)[C@H]1c1ccccc1`, halving of growth (GI50 at 48 h) required 20.9 µM. This GI50 at 48 h and that of the molecule before are within 1.5-fold of each other.

The subject of the next series is MDA-MB-231. The series can be described thus: Cytotoxicity against human HER2/estrogen receptor-deficient MDA-MB-231 cells after 48 hrs by MTT assay. Type of series: functional. To be noted: MDA-MB-231, 48 h. The method, boiled down:
as §1
As for `O=C1Nc2cc(Cl)ccc2[C@]12[C@@H](c1ccccc1)C(c1ccccc1)=NN2c1ccccc1`, the GI50 is above 50 µM.
Take `O=C1Nc2ccc(Br)cc2[C@]12[C@@H](c1ccccc1)C(c1ccccc1)=NN2c1ccccc1`: the GI50 was above 100 µM.
`O=C1Nc2cc(Br)ccc2[C@]12[C@@H](c1ccccc1)C(c1ccccc1)=NN2c1ccccc1` came in with a 50% growth inhibitory concentration (GI50) of 8.3 µM. In other words, the single-digit micromolar range.
`COc1ccc(C2=NN(c3ccccc3)[C@]3(C(=O)Nc4c(Cl)cccc43)[C@H]2c2ccccc2)cc1` displayed a 50% growth inhibitory concentration (GI50) above 100 µM.
In turn, `COc1ccc(C2=NN(c3ccccc3)[C@]3(C(=O)Nc4cc(Br)ccc43)[C@H]2c2ccccc2)cc1` had a concentration for 50% growth inhibition (GI50) of 28.6 µM. That is a double-digit micromolar value.
For `CC(C)(C)C1=NN(c2ccccc2)[C@]2(C(=O)Nc3cc(Cl)ccc32)[C@H]1c1ccccc1`, the 50% growth inhibitory concentration (GI50) was above 50 µM.
Take `CC(C)(C)C1=NN(c2ccccc2)[C@]2(C(=O)Nc3c(Cl)cccc32)[C@H]1c1ccccc1`: the GI50 came out at 6.4 µM.
In the case of `CC(C)(C)C1=NN(c2ccccc2)[C@]2(C(=O)Nc3cc(Br)ccc32)[C@H]1c1ccccc1`, the GI50 is 15 µM. This GI50 lies about 2.3-fold higher than the previous one.

The next series concerns MCF7. The series can be described thus: Cytotoxicity against human HER2-deficient MCF7 cells expressing estrogen receptor after 48 hrs by MTT assay. To be noted: MCF7, 48 h. The series is classed as functional. Summed up: as §1
Turning to `O=C1Nc2ccccc2[C@]12CC(c1ccccc1)=NN2`, the 50% growth inhibitory concentration (GI50) is above 100 µM.
The molecule `O=C1Nc2ccc(Cl)cc2[C@]12CC(c1ccccc1)=NN2` had a GI50 above 100 µM.
`O=C1Nc2ccc(Br)cc2[C@]12CC(c1ccccc1)=NN2` returned a GI50 above 100 µM.
`CCOC(=O)[C@H]1C(c2ccccc2)=NN(c2ccccc2)[C@]12C(=O)Nc1ccc(Cl)cc12` registered a GI50 above 100 µM.
As to `O=C(c1ccccc1)[C@H]1C(c2ccccc2)=NN(c2ccccc2)[C@]12C(=O)Nc1ccc(Cl)cc12`, the GI50 was above 100 µM.
Same read-out and setting: the value for `O=C1Nc2ccccc2[C@]12[C@@H](c1ccccc1)C(c1ccccc1)=NN2c1ccccc1` was above 100 µM; that for `O=C1Nc2ccc(Cl)cc2[C@]12[C@@H](c1ccccc1)C(c1ccccc1)=NN2c1ccccc1` was 37.7 µM; that for `O=C1Nc2cc(Cl)ccc2[C@]12[C@@H](c1ccccc1)C(c1ccccc1)=NN2c1ccccc1` was 27.1 µM.
Same read-out and setting: the value for `O=C1Nc2ccc(Br)cc2[C@]12[C@@H](c1ccccc1)C(c1ccccc1)=NN2c1ccccc1` was 7.3 µM; that for `O=C1Nc2cc(Br)ccc2[C@]12[C@@H](c1ccccc1)C(c1ccccc1)=NN2c1ccccc1` was 9.6 µM; that for `COc1ccc(C2=NN(c3ccccc3)[C@]3(C(=O)Nc4ccc(Cl)cc43)[C@H]2c2ccccc2)cc1` was 33.9 µM.
In turn, `COc1ccc(C2=NN(c3ccccc3)[C@]3(C(=O)Nc4cc(Cl)ccc43)[C@H]2c2ccccc2)cc1` returned a GI50 of 42.6 µM. The GI50 values of the last two molecules are within 1.5-fold of each other.
Regarding `COc1ccc(C2=NN(c3ccccc3)[C@]3(C(=O)Nc4c(Cl)cccc43)[C@H]2c2ccccc2)cc1`, halving of growth (GI50) required 11.5 µM.
`COc1ccc(C2=NN(c3ccccc3)[C@]3(C(=O)Nc4cc(Br)ccc43)[C@H]2c2ccccc2)cc1` displayed a GI50 of 7 µM.
The molecule `CC(C)(C)C1=NN(c2ccccc2)[C@]2(C(=O)Nc3cc(Cl)ccc32)[C@H]1c1ccccc1` returned a GI50 of 21.7 µM. Compared with the last molecule, the GI50 is about 3.1-fold higher.
With `CC(C)(C)C1=NN(c2ccccc2)[C@]2(C(=O)Nc3c(Cl)cccc32)[C@H]1c1ccccc1`, the GI50 stood at 8.6 µM. Compared with the last molecule, the GI50 is about 2.5-fold lower.
In the case of `CC(C)(C)C1=NN(c2ccccc2)[C@]2(C(=O)Nc3cc(Br)ccc32)[C@H]1c1ccccc1`, the GI50 came to 8.5 µM.
With `COc1ccc([C@H]2C(c3ccccc3)=NN(c3ccccc3)[C@]23C(=O)Nc2cc(Cl)ccc23)cc1`, the GI50 is above 100 µM.

System in another series: not listed separately
The series can be described thus: Solubility of the compound at 100 uM. Type of series: physicochemical.
Details: not given
As to `O=C1Nc2cc(Cl)ccc2[C@]12[C@@H](c1ccccc1)C(c1ccccc1)=NN2c1ccccc1`, the solubility entry is listed as “Insoluble”.
On the same count and under the same terms, the value for `CC(C)(C)C1=NN(c2ccccc2)[C@]2(C(=O)Nc3cc(Cl)ccc32)[C@H]1c1ccccc1` was “Insoluble”.

The next series has as its system HEK-293T. As to the kind of experiment: Selectivity index, ratio of GI50 for HEK293T cells to GI50 for human HER2-deficient MCF7 cells. The series is classed as functional.
Details: not given
As for `O=C1Nc2cc(Cl)ccc2[C@]12[C@@H](c1ccccc1)C(c1ccccc1)=NN2c1ccccc1`, the RatioGI50 is on record as above 2.
As for `O=C1Nc2ccc(Br)cc2[C@]12[C@@H](c1ccccc1)C(c1ccccc1)=NN2c1ccccc1`, the RatioGI50 is given as above 13.
For `O=C1Nc2cc(Br)ccc2[C@]12[C@@H](c1ccccc1)C(c1ccccc1)=NN2c1ccccc1`, the RatioGI50 was 3.
The same measure, in the same setting: in the case of `COc1ccc(C2=NN(c3ccccc3)[C@]3(C(=O)Nc4c(Cl)cccc43)[C@H]2c2ccccc2)cc1` it was above 8; in that of `COc1ccc(C2=NN(c3ccccc3)[C@]3(C(=O)Nc4cc(Br)ccc43)[C@H]2c2ccccc2)cc1`, above 14; in that of `CC(C)(C)C1=NN(c2ccccc2)[C@]2(C(=O)Nc3cc(Cl)ccc32)[C@H]1c1ccccc1`, above 2.
The same measure, in the same setting: in the case of `CC(C)(C)C1=NN(c2ccccc2)[C@]2(C(=O)Nc3c(Cl)cccc32)[C@H]1c1ccccc1` it was 2; in that of `CC(C)(C)C1=NN(c2ccccc2)[C@]2(C(=O)Nc3cc(Br)ccc32)[C@H]1c1ccccc1`, 2.5.

(Values after ChEMBL document CHEMBL3232822, “Synthesis of novel spiropyrazoline oxindoles and evaluation of cytotoxicity in cancer cell lines” (Eur J Med Chem, 2014).)
